# OX1R antag-1: human HCRTR1 antagonism; CHO/OX1R cells, Fluo-8 calcium fluorescence, orexin A; inhibition, % at 5 µM; 0.43% of 330,000 active;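 active = inhibition above its plate's threshold, mean inhibition of all tested compounds on the plate plus 3 SD, cut at about 37% in these data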;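 also: 0% = orexin A challenge wells and 100% = SB-334867-A antagonist wells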
# TAAR1 antagonist: human TAAR1 antagonism. Q96RJ0. CHO RD-HGA16 TAAR1, Fluo-8 calcium fluorescence, antagonist. inhibition, % at 3 µM. 1.5% of 360,000 active. AID 624466;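 active = inhibition above a per-plate cutoff, the mean inhibition of test compounds on that plate plus 3 SD, cut at about 49% in these data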;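 also: 0% = DMSO plus EC80 beta-PEA response and 100% = DMSO alone without agonist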
# Target sequence (Q96RJ0 whole entry, looked up): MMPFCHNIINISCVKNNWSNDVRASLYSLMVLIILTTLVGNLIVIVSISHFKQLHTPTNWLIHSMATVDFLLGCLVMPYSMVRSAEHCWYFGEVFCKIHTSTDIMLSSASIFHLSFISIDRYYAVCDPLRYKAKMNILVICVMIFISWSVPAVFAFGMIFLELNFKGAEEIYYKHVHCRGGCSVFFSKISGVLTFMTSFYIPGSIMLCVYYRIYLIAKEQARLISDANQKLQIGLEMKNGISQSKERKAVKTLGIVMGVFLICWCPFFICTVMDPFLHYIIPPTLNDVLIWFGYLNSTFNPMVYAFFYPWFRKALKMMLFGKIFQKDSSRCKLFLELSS
#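 Test system – hTAAR1-expressing CHO RD-HGA16 cells, Gα16-coupled · Reagent – β-PEA at EC80 concentration, post-compound challenge · Compound dosing – 3 µM, single point · Timing – 140 s kinetic read after compound, 140 s after agonist · Detection – Fluo-8 intracellular calcium dye fluorescence, real-time kinetic reads · Control set – DMSO and EC80 PEA controls · Repeats – n of 1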
# CHO parental Ca: counter-screen for OX1R antagonists: effect in parental CHO cells; 0.63% of 330,000 active; inhibition, % at 5.6 µM; parental CHO-K1, ATP-induced calcium, Fluo-8 fluorescence;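 active = inhibition above that plate's mean sample inhibition plus 3 SD, cut at about 26% in these data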;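 also: 0% = ATP-challenged DMSO wells and 100% = DMSO wells without ATP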
#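 Test system: untransfected parental CHO cell line. Compound: one dose, 5.6 µM nominal. Detection: intracellular calcium via Fluo-8 no-wash fluorescent dye. Measure: % inhibition. Benchmarks: ATP-challenged DMSO wells low, unchallenged DMSO wells high.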
# OX1R antag-2: OX1R (human) antagonism; O43613; OX1R-expressing cells, FRET antagonist read-out; inhibition, % at 6.6 µM; 1.8% of 330,000 active; AID 485270; in the data active = inhibition mostly above about 38%, no sharp cut-off; inactive = mostly below about 40%;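 also: 0% = agonist challenge alone and 100% = reference antagonist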
# GPR7 antag: blocks human GPR7 receptor signaling; P48145; GPR7-expressing cells, fluorescence antagonist assay; inhibition, % at 4.4 µM; 1.1% of 290,000 active; in the data active = inhibition above about 16%, passing the limit was not always enough;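 also: cells stimulated with the agonist NPW; 0% = agonist with vehicle and 100% = vehicle without agonist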
# Target sequence (P48145 whole entry, looked up): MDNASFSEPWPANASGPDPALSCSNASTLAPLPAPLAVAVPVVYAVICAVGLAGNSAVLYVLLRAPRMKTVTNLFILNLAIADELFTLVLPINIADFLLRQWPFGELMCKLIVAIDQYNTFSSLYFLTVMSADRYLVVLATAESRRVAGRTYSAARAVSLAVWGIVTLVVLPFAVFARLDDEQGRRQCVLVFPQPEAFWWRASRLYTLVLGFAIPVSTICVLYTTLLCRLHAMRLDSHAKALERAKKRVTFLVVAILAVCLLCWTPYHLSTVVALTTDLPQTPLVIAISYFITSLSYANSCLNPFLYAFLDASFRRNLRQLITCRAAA
# TAAR1 ag: agonists of human TAAR1; AID 624467; activation, % at 3 µM; CHO RD-HGA16 TAAR1, Fluo-8 calcium fluorescence; vehicle wells 0%, saturating PEA agonist 100%; Q96RJ0; 0.99% of 360,000 active;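 active = activation above the mean activation of all test compounds in the run plus 3 SD, cut at about 38% in these data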
#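 Repeats: no replicates (n 1) | Material: CHO-derived RD-HGA16 cells with stable Gα16 and human TAAR1 | Technique: Kinetic Fluo-8 calcium fluorescence | Schedule: 17-24 h seeding, 75 min 37 °C dye, 30 min RT | Evaluation: % activation from peak over basal fluorescence ratio, DMSO-to-PEA scaled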
# TAAR1 ag confirm: human TAAR1 agonism, confirmed; shares compounds with TAAR1 ag; CHO RD-HGA16 TAAR1, Fluo-8 calcium fluorescence; scaled: DMSO 0%, maximal phenethylamine 100%; activation, % at 3 µM; 82% of 2,400 active; AID 651783;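 active = activation above a cutoff set at the run's mean compound activation plus 3 SD, cut at about 39% in these data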
# Ga16 ag counter: nonselective agonism, TAAR1 counter-screen. CHO-Ga16 parental, Fluo-8 calcium fluorescence; normalized to maximal ATP response, DMSO zero. shares compounds with TAAR1 ag. 50% of 2,400 active. activation, % at 3 µM;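 active = activation above the run cutoff, the mean activation over all tested wells plus 3 SD, cut at about 12% in these data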;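 also: 0% = DMSO wells and 100% = maximal ATP response on the peak over basal ratio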
# TAAR1 desens: counter-screen for human TAAR1 agonists: agonists that desensitize TAAR1 | shares compounds with TAAR1 ag | CHO RD-HGA16 hTAAR1, Fluo-8 calcium, beta-PEA response inhibition | AID 651951 | 46% of 2,400 active | inhibition, % at 3 µM;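 active = inhibition above the run cutoff, the mean inhibition of all test compounds plus 3 SD, cut at about 49% in these data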;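 also: beta-PEA stimulus applied at its EC80; loss of beta-PEA calcium signal after compound pretreatment read as receptor desensitization; 0% = DMSO with beta-PEA at EC80 and 100% = DMSO alone without agonist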
# Ga16 antag count: counter-screen for TAAR1 agonists: nonselective Ga16 antagonists; shares compounds with TAAR1 ag; 39% of 2,400 active; inhibition, % at 3 µM; CHO-Ga16 ATP-induced calcium, Fluo-8 fluorescence; AID 651952;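 active = inhibition above the plate's mean compound inhibition plus 3 SD, computed per plate, cut at about 22% in these data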;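 also: 0% = EC80 ATP with DMSO and 100% = DMSO wells without ATP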
# Numbers without * were called inactive; . = not tested or not shown; ! = not active in a repeat. This is a sample that favours compounds with a hit; in the whole collection about 4.5% have one here.
SMILES,OX1R antag-1,TAAR1 antagonist,CHO parental Ca,OX1R antag-2,GPR7 antag,TAAR1 ag,TAAR1 ag confirm,Ga16 ag counter,TAAR1 desens,Ga16 antag count
OC(COC(c1ccc(F)cc1)c1ccc(F)cc1)CN1CCCC(C(F)(F)F)C1 (stereo not drawn),-30.1,38.1,3.4,14.5,-19.8,69.5*,79.1*,2.6,57.7*,14.0
CCOC(=O)c1ccccc1NC(=O)c1cn(CC)c2nc(C)ccc2c1=O,-15.9,-11.6,-11.7,21.8,.,2.5,.,.,.,.
O=c1c2ccccc2sn1-c1ccc(F)cc1,1.3,22.1,7.6,20.8,.,57.2*,30.4,31.5*,17.4,15.1
NC(=O)c1cc(NC(=O)c2cc(Br)c(Br)s2)cc(C(N)=O)c1,-0.3,-24.9,-6.1,21.6,-12.3,2.9,.,.,.,.
O=S(=O)(O)c1cc(O)c2c(O)c(N=Nc3cc(Cl)ccc3O)c(S(=O)(=O)O)cc2c1,-0.5,.,-8.6,41.6,-1.9,.,.,.,.,.
Cc1ccc(CCNC(=O)c2coc3nc4ccccc4nc23)cc1,-18.6,8.1,-14.2,30.0,-8.8,70.1*,26.5,2.6,15.9,23.1*
CCOC(=O)C(NC(=O)CC)(N1CCc2ccccc2C1)C(F)(F)F (stereo not drawn),-15.5,95.6*,-1.8,6.4,1.9,92.6*,111.0*,1.5,97.9*,9.8
CCCN(CC(=O)Nc1ccccc1OC)C(=O)c1cc(-c2ccccc2)nn1-c1ccccc1,7.2,33.5,15.8,14.6,.,-0.9,.,.,.,.
CCOc1ccc(/C=N/NC(=O)c2nnn(-c3nonc3N)c2-c2ccc(OCC)cc2)cc1,-22.3,-14.9,-20.3,13.3,-12.4,66.3*,57.4*,26.0*,9.3,13.8
O=C(Nc1cccnc1)c1ccc(Cl)c(Cl)c1,2.5,10.2,-5.1,-9.2,-13.8,47.4*,40.8*,41.7*,15.0,11.6
CNc1nc(NCCOc2ccccc2Cl)c2sccc2n1,.,71.6*,.,.,.,71.8*,51.4*,49.7*,57.2*,46.9*
CCC1Sc2ccc(S(=O)(=O)CCC(=O)NCc3ccco3)cc2NC1=O (stereo not drawn),-33.4,-1.6,-14.5,-3.3,1.2,0.9,.,.,.,.
O=C(Cc1nnc(NC(=O)Nc2ccc(F)cc2)s1)Nc1ccccc1,5.6,19.6,8.8,7.2,2.5,53.5*,65.5*,12.7*,68.3*,8.7
COc1ccccc1/C=C1\SC(=S)N(CCC(=O)Nc2cccc(O)c2)C1=O,-9.2,80.7*,-4.7,-0.2,-0.3,62.9*,70.9*,32.5*,66.9*,40.0*
c1cncc(-c2csc(-c3cccnc3)n2)c1,-1.1,7.8,1.5,9.1,0.9,0.3,.,.,.,.
O=C(COCC(=O)N/N=C/c1ccc(F)cc1)N/N=C/c1ccc(F)cc1,-6.7,7.2,5.3,17.3,0.8,54.3*,66.3*,0.5,42.3,14.1
NC(=S)N/N=C/c1ccc2cccc(OCc3ccccc3)c2n1,-12.7,29.1,-12.4,20.9,-35.1,4.8,.,.,.,.
CC(C)Nc1nc(NCCN2CCNC2=O)c2sccc2n1,.,4.5,.,.,.,0.5,.,.,.,.
c1ccc(-c2cnn3c(-c4ccccc4)c(-c4ccccc4)nc3n2)cc1,.,63.0*,.,.,8.1,76.5*,99.5*,121.0*,83.6*,81.5*
COC(=O)C1=C(C)N(Cc2cccc(C(F)(F)F)c2)C(=NCc2ccc(OC)cc2)NC1c1ccccc1 (stereo not drawn),.,59.1*,.,.,.,51.1*,37.8*,25.2*,32.5,45.4*
Nc1[nH]c(C(=O)c2ccc(Br)cc2)c(-c2ccccc2Cl)c1C(=O)NCCc1c[nH]c2ccccc12,.,6.3,.,.,.,8.6,.,.,.,.
COc1ccc2c(C)cc3n[nH]c(=S)n3c2c1,-4.5,-11.1,-9.8,-6.9,-7.1,-0.1,.,.,.,.
CC(C)=NNc1nc2c(c(=O)[nH]c(=O)n2C)n1CCc1ccccc1,-18.6,-13.2,-6.5,13.6,2.6,46.9*,36.6,1.6,3.4,17.7
NC(N)=N/N=C/c1c(Cl)cccc1Cl,-11.3,54.5*!,-7.3,6.2,-5.4,61.1*,87.8*,1.6,91.2*,8.8
O=C(CCS(=O)(=O)c1ccc2c(c1)NC(=O)CS2)NCCc1ccccc1,-19.3,25.5,-16.8,4.3,0.9,67.8*,67.6*,-0.1,35.4,10.6
SMILES,OX1R antag-1,TAAR1 antagonist,CHO parental Ca,OX1R antag-2,GPR7 antag,TAAR1 ag,TAAR1 ag confirm,Ga16 ag counter,TAAR1 desens,Ga16 antag count
CS(=O)(=O)c1cccc(NC(=O)c2ccc(Cl)c(Cl)c2)c1,-4.0,25.5,-14.9,-5.6,-1.0,87.5*,60.1*,42.7*,47.7,28.3*
COc1ccc(NC(=S)N2CCc3ccccc3C2)cc1,-3.9,52.8*,-7.4,12.9,-5.1,83.7*,93.4*,9.2,31.1,-3.2
COc1ccc(S(=O)(=O)N2CCCCCC2)cc1NC(=O)c1ccccc1S(C)(=O)=O,-19.7,-2.2,-14.9,4.9,.,1.2,.,.,.,.
CCN(CC)c1ccc(/C=C(\C#N)C(=O)c2ccc(Br)cc2)cc1,78.2*,90.9*,54.4*,12.9,8.8,214.6*,314.9*,325.0*,105.0*,102.6*
CC(C)(C)c1ccc(S(=O)(=O)NC(=O)C2(C)CCN2C(=O)c2cccc3ccccc23)cc1 (stereo not drawn),.,-15.4,.,.,.,45.6*,66.5*,14.1*,12.2,3.9
Cc1cccc(CCNCc2c(C(=O)O)c(C)n(-c3ccccc3)c2C)c1,-34.6,6.4,-29.1,0.2,-4.1,58.0*,77.7*,0.5,43.8,2.9
CC(C)(CO)NCc1cc(Br)ccc1OCc1ccccc1,-12.7,-15.7,-13.8,16.2,0.4,0.5,.,.,.,.
O=c1[nH]ncc2c3ccccc3n(Cc3cccc(Cl)c3)c12,-5.7,26.9,-17.2,28.5,-7.5,54.0*,4.1,2.5,11.0,10.4
CCCC[C@H]1COCCS(=O)(=O)N1Cc1ccccc1F,-24.9,0.6,-14.1,19.1,-11.6,12.2,.,.,.,.
O=C(N[C@@H](Cc1cccnc1)C(=O)N1CCC[C@H]1C(=O)NCCc1ccccc1Cl)c1ccccc1,.,76.5*,.,.,.,54.8*,91.7*,7.3,89.7*,1.5

# Assay outcomes from PubChem.
